These results are taken from paper PMC6381215 (Pharmacology Research & Perspectives, 2019).

SMILES strings stand for the structures.

Experiment [1] deals with Ca2+ channel (L, verapamil site). Kind of experiment: radioligand competition. To be noted: read-out: IC50 (M) ^a. The essentials:
(§1)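 Outsourced radioligand competition binding panel of receptors, transporters and ion channels. Primary screen used a single 10 μmol L−1 concentration of test compound to give % inhibition of control specific binding. […] IC50 and Hill coefficient were obtained by non-linear regression.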
On the technique in general: Loss of bound radioactivity is the signal in a displacement assay; it reports binding, not function.

Experiment [2] relates to Na+ channel (site 2). Briefly: radioligand competition. To be noted: read-out: IC50 (M) ^a. The procedure, abridged:
as §1

Experiment [3] relates to Sigma (1 and 2). Kind of experiment: radioligand competition. To be noted: read-out: IC50 (M) ^a; non-selective sigma 1 and 2. The essentials: as §1
The target of experiment [4] is NMDA receptor (ion-channel / PCP site), rat forebrain membranes. Kind of experiment: enhancement of [3H]MK-[…]) binding. To be noted: 5 mM Tris-HCl pH 7.4, 25 °C, 20 h.

Take `COc1cccc(N(C)C(=N)Nc2cc(SC)ccc2Cl)c1` [GMOM, N‐(2‐chloro‐5‐thiomethylphenyl)‐N′‐(3‐methoxyphenyl)‐N′‐methylguanidine]: the IC50 (usually the concentration that inhibits the measured activity by half) was found to be 2.2e-06 M in experiment [1], 3.9e-06 M in experiment [2] and 2.2e-06 M in experiment [3]. With `N[C@@H](CCC(=O)O)C(=O)O` [L-glutamate], the EC50 (in general, the concentration at which the effect is half-maximal) in experiment [4] (agonist (glutamate) site, no added glycine) is 200 ± 10 nM. With `NCC(=O)O` [glycine], the EC50 in experiment [4] (co-agonist (glycine) site, no added glutamate) worked out at 1050 ± 500 nM.
